According to ChEMBL document CHEMBL3352165 (Eur J Med Chem, 2014):
The source made the active and inactive calls. The calls are words filed in the database; no cut-off is given here.

Assays:
[1] = molecular target: Mast/stem cell growth factor receptor Kit (Homo sapiens, UniProt P10721); test: Inhibition of c-KIT phosphorylation (unknown origin) expressed in human NCI-H526 cells at 0.001 to 1 uM incubated for 2 hrs by Western blot method; type: cell-based
Summary of the method: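 Cells grown to half-confluence and serum-starved 24 h, then treated 2 h at 0.001, 0.01, 0.1 and 1 µM. Afterwards stimulated at 37 °C with 20 ng/ml SCF-1, PDGF-BB or VEGF as appropriate to the receptor. Phosphorylation assessed by western blot.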

[2] = cells; settings: Homo sapiens, SK-OV-3, 72 h
[3] = molecular target: Epidermal growth factor receptor (Homo sapiens, UniProt P00533); settings: A-431, 0.001 to 1 uM
[4] = molecular target: Receptor tyrosine-protein kinase erbB-2 (Homo sapiens, UniProt P04626); test: Inhibition of HER2 (unknown origin) assessed as reduction in autophosphorylation by ELISA method
Summary of the method: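 Phosphotyrosine ELISA with purified kinase (20 ng) and 5 µM ATP in buffer (50 mM HEPES pH 7.4, 20 mM MgCl2, 0.1 mM MnCl2, 0.2 mM Na3VO4, 1 mM DTT), 1 h at 37 °C, DMSO ≤1%. Detection by PY99 antibody, then HRP anti-mouse IgG with o-phenylenediamine, A490. IC50 by Logit from at least three independent tests.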

[5] = test system: BT-474; test: Induction of cell cycle arrest in human BT474 cells assessed as accumulation at G1 phase at 0.001 uM incubated for 12 hrs by propidium iodide staining based flow cytometry (reference value: 67%); type: functional
[6] = test system: MDA-MB-231; test: cells; settings: Homo sapiens, MDA-MB-231, 72 h
[7] = Antitumor activity against human Calu3 cells xenografted in BALB/cA mouse assessed as tumor growth inhibition at 100 mg/kg, po; type: functional; settings: Calu-3, read-out: TGI
Summary of the method: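 Female BALB/cA nude mice, 6–7 weeks old, implanted s.c. on midright side with 2×10^6 Calu-3 cells in 0.2 ml PBS. Grouped at 60–150 mm³ tumour volume (6 per treated group, 12 vehicle). Oral dosing in 0.5% CMC with 0.1% Tween-80. Caliper volume = L×W²×0.5; inhibition = (1 − T/C)×100% on relative tumour volume; weight tracked for 21 d.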

Receptor tyrosine-protein kinase erbB-2, sequence (P04626 whole entry): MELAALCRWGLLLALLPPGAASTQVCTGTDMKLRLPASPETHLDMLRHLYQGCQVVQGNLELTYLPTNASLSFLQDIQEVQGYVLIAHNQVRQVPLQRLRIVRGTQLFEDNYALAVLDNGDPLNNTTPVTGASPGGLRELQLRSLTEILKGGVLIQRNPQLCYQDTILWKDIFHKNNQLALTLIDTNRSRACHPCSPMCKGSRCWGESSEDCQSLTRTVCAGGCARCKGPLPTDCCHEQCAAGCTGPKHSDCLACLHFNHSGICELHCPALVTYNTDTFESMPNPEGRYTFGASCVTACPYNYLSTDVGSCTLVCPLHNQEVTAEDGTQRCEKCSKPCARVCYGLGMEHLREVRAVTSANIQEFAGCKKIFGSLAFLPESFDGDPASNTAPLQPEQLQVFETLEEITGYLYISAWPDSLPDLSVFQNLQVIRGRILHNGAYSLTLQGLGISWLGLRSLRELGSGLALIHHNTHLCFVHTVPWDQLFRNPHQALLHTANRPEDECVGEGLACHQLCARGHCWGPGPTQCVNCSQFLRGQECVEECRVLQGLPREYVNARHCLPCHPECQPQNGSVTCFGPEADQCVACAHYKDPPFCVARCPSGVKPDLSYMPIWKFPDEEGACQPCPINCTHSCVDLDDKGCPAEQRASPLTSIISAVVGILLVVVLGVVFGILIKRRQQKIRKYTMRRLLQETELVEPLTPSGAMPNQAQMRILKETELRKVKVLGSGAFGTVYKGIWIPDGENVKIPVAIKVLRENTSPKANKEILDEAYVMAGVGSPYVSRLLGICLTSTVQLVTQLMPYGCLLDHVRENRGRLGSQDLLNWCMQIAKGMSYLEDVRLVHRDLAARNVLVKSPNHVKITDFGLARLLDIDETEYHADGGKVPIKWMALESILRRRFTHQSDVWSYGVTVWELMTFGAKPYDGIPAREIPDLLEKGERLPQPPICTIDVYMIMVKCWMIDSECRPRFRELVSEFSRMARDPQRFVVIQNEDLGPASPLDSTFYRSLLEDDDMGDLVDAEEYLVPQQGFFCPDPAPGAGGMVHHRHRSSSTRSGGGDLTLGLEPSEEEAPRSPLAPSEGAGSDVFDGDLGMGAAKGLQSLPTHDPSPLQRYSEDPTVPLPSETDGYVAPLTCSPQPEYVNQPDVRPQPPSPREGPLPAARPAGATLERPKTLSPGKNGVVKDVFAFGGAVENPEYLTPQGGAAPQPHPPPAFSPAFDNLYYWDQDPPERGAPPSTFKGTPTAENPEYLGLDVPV
Mast/stem cell growth factor receptor Kit, sequence (P10721 whole entry): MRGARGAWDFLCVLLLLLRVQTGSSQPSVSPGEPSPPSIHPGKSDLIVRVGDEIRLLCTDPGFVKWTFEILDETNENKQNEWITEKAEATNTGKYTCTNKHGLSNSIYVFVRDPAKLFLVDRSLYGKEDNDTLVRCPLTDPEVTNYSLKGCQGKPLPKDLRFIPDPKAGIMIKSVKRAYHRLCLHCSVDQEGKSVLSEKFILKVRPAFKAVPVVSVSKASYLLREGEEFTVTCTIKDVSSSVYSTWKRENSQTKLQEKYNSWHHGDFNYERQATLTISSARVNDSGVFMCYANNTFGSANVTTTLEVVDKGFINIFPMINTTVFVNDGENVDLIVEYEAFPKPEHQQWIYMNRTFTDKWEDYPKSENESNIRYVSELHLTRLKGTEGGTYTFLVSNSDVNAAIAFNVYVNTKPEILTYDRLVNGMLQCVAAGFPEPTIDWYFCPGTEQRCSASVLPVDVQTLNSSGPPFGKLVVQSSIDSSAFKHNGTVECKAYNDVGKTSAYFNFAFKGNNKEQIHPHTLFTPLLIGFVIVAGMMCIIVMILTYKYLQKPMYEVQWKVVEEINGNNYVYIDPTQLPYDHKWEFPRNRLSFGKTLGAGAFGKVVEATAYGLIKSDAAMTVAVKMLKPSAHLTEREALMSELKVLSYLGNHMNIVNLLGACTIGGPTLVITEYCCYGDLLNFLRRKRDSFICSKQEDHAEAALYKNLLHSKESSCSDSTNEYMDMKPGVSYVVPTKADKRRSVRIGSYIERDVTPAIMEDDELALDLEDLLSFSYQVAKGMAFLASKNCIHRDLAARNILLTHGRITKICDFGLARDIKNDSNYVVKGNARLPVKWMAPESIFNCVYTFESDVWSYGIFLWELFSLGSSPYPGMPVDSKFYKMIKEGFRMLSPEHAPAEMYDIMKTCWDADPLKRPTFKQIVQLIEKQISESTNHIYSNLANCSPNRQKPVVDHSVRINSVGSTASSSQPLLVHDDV
Epidermal growth factor receptor, sequence (P00533 whole entry): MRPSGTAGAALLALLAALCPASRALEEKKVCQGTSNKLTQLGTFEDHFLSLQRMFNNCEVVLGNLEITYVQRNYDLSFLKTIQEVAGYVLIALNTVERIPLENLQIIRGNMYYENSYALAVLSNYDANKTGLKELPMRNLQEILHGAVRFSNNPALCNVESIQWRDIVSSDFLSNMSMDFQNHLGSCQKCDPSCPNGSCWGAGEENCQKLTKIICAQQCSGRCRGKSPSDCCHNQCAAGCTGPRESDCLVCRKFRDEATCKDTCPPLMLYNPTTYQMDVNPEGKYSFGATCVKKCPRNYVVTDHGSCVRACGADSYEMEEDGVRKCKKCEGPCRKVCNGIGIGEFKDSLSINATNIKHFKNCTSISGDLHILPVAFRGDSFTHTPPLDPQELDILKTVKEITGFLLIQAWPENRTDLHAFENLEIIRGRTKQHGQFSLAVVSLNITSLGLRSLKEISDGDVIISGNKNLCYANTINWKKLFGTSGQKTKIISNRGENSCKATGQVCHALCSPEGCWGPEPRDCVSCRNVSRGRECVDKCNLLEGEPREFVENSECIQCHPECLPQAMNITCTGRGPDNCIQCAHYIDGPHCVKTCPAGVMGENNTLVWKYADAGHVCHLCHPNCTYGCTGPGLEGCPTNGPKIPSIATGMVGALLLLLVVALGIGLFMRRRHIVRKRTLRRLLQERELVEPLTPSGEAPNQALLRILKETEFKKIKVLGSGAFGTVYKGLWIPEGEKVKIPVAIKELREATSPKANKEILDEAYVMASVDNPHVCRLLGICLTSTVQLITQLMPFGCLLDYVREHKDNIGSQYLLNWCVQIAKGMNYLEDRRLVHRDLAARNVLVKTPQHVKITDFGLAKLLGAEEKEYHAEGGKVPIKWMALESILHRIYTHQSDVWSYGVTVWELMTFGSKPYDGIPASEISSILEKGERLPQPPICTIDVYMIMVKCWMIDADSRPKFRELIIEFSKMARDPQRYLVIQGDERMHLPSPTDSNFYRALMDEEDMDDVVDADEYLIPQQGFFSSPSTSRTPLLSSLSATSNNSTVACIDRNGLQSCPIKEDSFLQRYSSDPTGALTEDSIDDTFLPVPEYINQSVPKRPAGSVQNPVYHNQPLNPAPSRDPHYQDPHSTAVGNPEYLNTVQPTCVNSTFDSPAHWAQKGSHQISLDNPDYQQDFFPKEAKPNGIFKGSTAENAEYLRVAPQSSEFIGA

inhibition [1]: inactive
IC50 [2]: 440 nM
inhibition [3]: Dose-dependent effect
IC50 [4]: 0.5 nM
IC50 [6]: 95300 nM
SMILES: CN(C)[C@H](CS(C)(=O)=O)c1ccc(-c2ccc3ncnc(Nc4ccc(OCc5cccc(F)c5)c(Cl)c4)c3c2)o1
Activity [5]: 70%
inhibition in vivo at 100 mg/kg [7]: 68%
